{
  "source": "paper PMC3495823",
  "about": "(Cell Cycle, 2012)",
  "key": {"[1]": {"assay": "Tissue distribution by LC-MS/MS after intraperitoneal injection", "type": "in vivo, mouse", "conditions": "20 mg/kg i.p.", "outline": "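Mice received 20 mg/kg in peanut oil i.p. or by oral gavage; tissues and cardiac blood were taken 1, 4 and 24 h later, with brain cortex and cerebellum at 4 h. Weighed tissues (or 30 µL serum in water) were extracted three times with dichloromethane and analysed by ESI-positive LC-MS/MS. Levels came from peak AUC against calibration curves, with internal-standard normalization for quantification; three samples per point.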"}, "[2]": {"assay": "Octanol-PBS partition coefficient", "type": "physicochemical", "conditions": "n-octanol/PBS, pH 7.4", "outline": "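Shake-flask method: 1 mg compound was dissolved in 1 mL octanol-saturated PBS pH 7.4 and shaken with 1 mL PBS-saturated octanol for 24 h at 37°C. Phases were separated by centrifugation (10,000 rpm, 10 min) and each was analysed by LC-MS/MS. LogD7.4 was calculated from the ratio of peak AUCs, each normalized to its injection volume.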"}, "[3]": {"conditions": "normal mice, 4 hours after injection"}},
  "data": [
    {"molecule": "CC(C)[C@H](CO)Nc1nc(Nc2ccc(C(=O)O)c(Cl)c2)c2ncn(C(C)C)c2n1", "note": "[PVB, purvalanol B]", "values": [
      {"measurement": "detection in kidney, spleen, pancreas, prostate lung and serum", "setting": "[1]", "value": "detected"},
      {"measurement": "overall tissue and serum levels compared with VMY", "setting": "[1]", "value": "lower than VMY"},
      {"measurement": "concentration in cerebellar tissue", "setting": "[1]; [3]", "value": "not detected"},
      {"measurement": "concentration in cortical tissue", "setting": "[1]; [3]", "value": "not detected"},
      {"measurement": "logD", "setting": "[2]", "value": "0.15 ± 0.002"}
    ]}
  ]
}
